Reference: ChEMBL document CHEMBL1148744, “Synthesis and antiviral and cytostatic evaluations of the new C-5 substituted pyrimidine and furo[2,3-d]pyrimidine 4',5'-didehydro-L-ascorbic acid derivatives” (J Med Chem, 2007)
Values after ≈ are worked out from the molar mass of the structure shown.

Experiments:
[1] = Cytotoxicity against human HEL cells assessed as alteration in cell morphology; assay type: cell-based
Summary of the method: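 Confluent human embryonic lung (HEL) fibroblast cultures were exposed to a range of compound concentrations. Cells were examined microscopically for any detectable change in normal morphology. The minimum cytotoxic concentration (MCC) was the lowest concentration causing such a change.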

[2] = Cytotoxicity against human HEL cells assessed as reduction of cell growth; assay type: cell-based
Summary of the method: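 HEL cells were seeded at 5 × 10^3 cells/well and allowed to proliferate for 24 h. Medium with graded compound concentrations was then added, followed by 3 days at 37 °C. Cell number was counted with a Coulter counter.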

[3] = test system: Human alphaherpesvirus 2; assay: Antiviral activity against HSV2 G in HEL cells assessed as reduction of virus-induced cytopathogenicity; assay type: functional; conditions: Human alphaherpesvirus 2, G
[4] = test system: Mammalian orthoreovirus 1; assay: Antiviral activity against Reovirus 1 in Vero cells assessed as reduction of virus-induced cytopathogenicity; assay type: functional
[5] = test system: Vesicular stomatitis virus; assay: Antiviral activity against VSV in HeLa cells assessed as reduction of virus-induced cytopathogenicity; assay type: functional
[6] = test system: Human respirovirus 3; assay: Antiviral activity against Parainfluenza 3 virus in Vero cells assessed as reduction of virus-induced cytopathogenicity; assay type: functional
[7] = test system: Sindbis virus; assay: Antiviral activity against Sindbis virus in Vero cells assessed as reduction of virus-induced cytopathogenicity; assay type: functional
[8] = test system: Punta Toro virus; assay: Antiviral activity against Punta Toro virus in Vero cells assessed as reduction of virus-induced cytopathogenicity; assay type: functional
[9] = test system: Coxsackievirus B4; assay: Antiviral activity against Coxsackie virus B4 in Vero cells assessed as reduction of virus-induced cytopathogenicity; assay type: functional; conditions: Enterovirus B
[10] = test system: Respiratory syncytial virus; assay: Antiviral activity against RSV in HeLa cells assessed as reduction of virus-induced cytopathogenicity; assay type: functional; conditions: human respiratory syncytial virus
[11] = test system: Human betaherpesvirus 5; assay: Antiviral activity against CMV Davis in human HEL cells after 7 days; assay type: functional, organism-based; conditions: Human betaherpesvirus 5, Davis, 168 h
Summary of the method: (§1)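 Confluent HEL fibroblasts were infected at 100 PFU per well. After 2 h, residual virus was removed and cells were kept in MEM with serial compound concentrations for 7 days at 37 °C. Cytopathogenicity or plaques were scored microscopically after ethanol fixation and Giemsa staining.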

[12] = test system: Human betaherpesvirus 5; assay: Antiviral activity against CMV AD169 in human HEL cells after 7 days; assay type: functional, organism-based; conditions: Human betaherpesvirus 5, AD169, HEL, 168 h; summary of the method: as §1
[13] = test system: Human alphaherpesvirus 3; assay: Antiviral activity against thymidine kinase-positive VZV OKA in human HEL cells after 7 days; assay type: functional, organism-based; conditions: Human alphaherpesvirus 3, OKA, 168 h
[14] = test system: Human alphaherpesvirus 3; assay: Antiviral activity against thymidine kinase deficient VZV 07/1 in human HEL cells after 7 days; assay type: functional, organism-based; conditions: Human alphaherpesvirus 3, 07/1, HEL, 168 h
[15] = test system: Human alphaherpesvirus 1; assay: Antiviral activity against HSV1 KOS in HEL cells assessed as reduction of virus-induced cytopathogenicity; assay type: functional; conditions: Human alphaherpesvirus 1, KOS

O=C1O/C(=C\Cn2cc3cc(-c4ccc(Br)cc4)oc3nc2=O)C(OCc2ccccc2)=C1OCc1ccccc1 showed an MCC [1] of at least 20 µM.

Work on Nc1nc2c(ncn2COCCO)c(=O)[nH]1 [ACYCLOVIR] yielded a CC50 [2] of 545 µM, an MCC [1] of over 1780 µM and an MIC [3] of 0.4 µM (≈ 0.0901 µg/mL).

CCCCCC(O)c1cc2cn(C/C=C3\OC(=O)C(OCc4ccccc4)=C3OCc3ccccc3)c(=O)nc2o1 (stereo unspecified) gave an MCC [1] of at least 100 µM.

CCCCc1cc2cn(C/C=C3\OC(=O)C(OCc4ccccc4)=C3OCc3ccccc3)c(=O)nc2o1 gave an MCC [1] of 20 µM.

Cc1ccc(-c2cc3cn(C/C=C4\OC(=O)C(OCc5ccccc5)=C4OCc4ccccc4)c(=O)nc3o2)cc1 showed an MCC [1] of 100 µM.

CCCCCC#Cc1cn(C/C=C2\OC(=O)C(OCc3ccccc3)=C2OCc2ccccc2)c(=O)[nH]c1=O showed an MCC [1] of 20 µM.

Compound Cc1ccc(C#Cc2cn(C/C=C3\OC(=O)C(OCc4ccccc4)=C3OCc3ccccc3)c(=O)[nH]c2=O)cc1 has an MCC [1] of 60 µM.

With CCCCCc1ccc(C#Cc2cn(C/C=C3\OC(=O)C(OCc4ccccc4)=C3OCc3ccccc3)c(=O)[nH]c2=O)cc1 the MCC [1] was at least 4 µM.

With Nc1ncnc2c1ncn2C[C@H](O)CO [(S)-DHPA] the MIC [4] was 250 µM (≈ 52.3 µg/mL), the MIC [5] was over 250 µM and the MIC [6] was 50 µM (≈ 10.5 µg/mL). For the same compound, the MIC [7] was over 250 µM, the MIC [8] was over 250 µM and the MIC [9] was over 250 µM. The MIC [10] was over 250 µM.

Nc1ccn(C[C@@H](CO)OCP(=O)(O)O)c(=O)n1 [CIDOFOVIR] showed a CC50 [2] of 133 µM, an MCC [1] of at least 1270 µM and an EC50 [11] of 0.67 µM. For the same compound, the EC50 [12] was 0.67 µM.

O=c1[nH]c(=O)n([C@H]2C[C@H](O)[C@@H](CO)O2)cc1/C=C/Br [BRIVUDINE] showed a CC50 [2] of 270 µM, an MIC [4] of over 250 µM and an MIC [5] of over 250 µM. The MCC [1] was at least 1200 µM, the MIC [6] was over 250 µM and the MIC [7] was over 250 µM. It also gave an MIC [8] of over 250 µM, an MIC [9] of over 250 µM and an EC50 [13] of 0.014 µM. The MIC [10] was over 250 µM, the MIC [3] was 10 µM (≈ 3.33 µg/mL) and the EC50 [14] was 168 µM.

Compound CCCCc1ccc(-c2cc3cn(C/C=C4\OC(=O)C(OCc5ccccc5)=C4OCc4ccccc4)c(=O)nc3o2)cc1 has an MCC [1] of at least 20 µM.

In the case of Nc1nc2c(ncn2COC(CO)CO)c(=O)[nH]1 [GANCICLOVIR], the CC50 [2] is reported as 262 µM, the MCC [1] is reported as at least 1580 µM and the MIC [15] is reported as 0.032 µM (≈ 0.00817 µg/mL). The EC50 [11] was 2.6 µM and the MIC [3] was 0.0064 µM (≈ 0.00163 µg/mL).

For CCCCC#Cc1cn(C/C=C2\OC(=O)C(OCc3ccccc3)=C2OCc2ccccc2)c(=O)[nH]c1=O, the MCC [1] was at least 100 µM.

For O=C1O/C(=C\Cn2cc(C#Cc3ccc(Br)cc3)c(=O)[nH]c2=O)C(OCc2ccccc2)=C1OCc1ccccc1, the MCC [1] was at least 4 µM.

With CCCCCc1ccc(-c2cc3cn(C/C=C4\OC(=O)C(OCc5ccccc5)=C4OCc4ccccc4)c(=O)nc3o2)cc1 the MCC [1] was at least 20 µM.

CCCCCCC#Cc1cn(C/C=C2\OC(=O)C(OCc3ccccc3)=C2OCc2ccccc2)c(=O)[nH]c1=O gave an MCC [1] of 20 µM.

For O=C1O/C(=C\Cn2cc3cc(CCc4ccccc4)oc3nc2=O)C(OCc2ccccc2)=C1OCc1ccccc1, the MCC [1] was 100 µM.

Compound CCCCCC(O)C#Cc1cn(C/C=C2\OC(=O)C(OCc3ccccc3)=C2OCc2ccccc2)c(=O)[nH]c1=O (stereo unspecified) has an MCC [1] of at least 100 µM.

Compound C#CCCCc1cc2cn(C/C=C3\OC(=O)C(OCc4ccccc4)=C3OCc3ccccc3)c(=O)nc2o1 has an MCC [1] of over 100 µM.

Compound CCCCc1ccc(C#Cc2cn(C/C=C3\OC(=O)C(OCc4ccccc4)=C3OCc3ccccc3)c(=O)[nH]c2=O)cc1 has an MCC [1] of 60 µM.

For CCCCCCCCC#Cc1cn(C/C=C2\OC(=O)C(OCc3ccccc3)=C2OCc2ccccc2)c(=O)[nH]c1=O, the MCC [1] was 100 µM.

In the case of NC(=O)c1ncn([C@@H]2O[C@H](CO)[C@@H](O)[C@H]2O)n1 [RIBAVIRIN], the MIC [4] is reported as 150 µM (≈ 36.6 µg/mL), the MIC [5] is reported as over 250 µM and the MIC [6] is reported as 150 µM (≈ 36.6 µg/mL). For the same compound, the MIC [7] was over 250 µM, the MIC [8] was 250 µM (≈ 61.1 µg/mL) and the MIC [15] was 250 µM (≈ 61.1 µg/mL). It also gave an MIC [9] of over 250 µM, an MIC [10] of 150 µM (≈ 36.6 µg/mL) and an MIC [3] of 250 µM (≈ 61.1 µg/mL).

CCCCCCc1cc2cn(C/C=C3\OC(=O)C(OCc4ccccc4)=C3OCc3ccccc3)c(=O)nc2o1 gave an MCC [1] of 100 µM.

CCCCCCCCc1cc2cn(C/C=C3\OC(=O)C(OCc4ccccc4)=C3OCc3ccccc3)c(=O)nc2o1 gave an MCC [1] of 100 µM.

Work on C#CCCCC#Cc1cn(C/C=C2\OC(=O)C(OCc3ccccc3)=C2OCc2ccccc2)c(=O)[nH]c1=O yielded an MCC [1] of at least 20 µM.

For CCCCCc1cc2cn(C/C=C3\OC(=O)C(OCc4ccccc4)=C3OCc3ccccc3)c(=O)nc2o1, the MCC [1] was 100 µM.
